Experimental data from ChEMBL document CHEMBL2046305, “Discovery of selective menaquinone biosynthesis inhibitors against Mycobacterium tuberculosis” (J Med Chem, 2012).
pIC50: −log10 of the molar value. ≈ marks a conversion by molar mass, not a printed value. Calls of active or inactive are those of the source. The rule behind the calls is not given here.

Key:
[1] = tested on: Mycobacterium tuberculosis; experiment: Antibacterial activity against non-replicating Mycobacterium tuberculosis H37Rv ATCC 27294 by low oxygen recovery assay; type: functional
[2] = tested on: Escherichia coli; experiment: Growth inhibition of Escherichia coli Seattle ATCC 25922 at 5 to 10 ug/ml by microplate alamar blue assay in presence of 50 uM VK2; type: functional, organism-based
In short: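 E. coli grown with inhibitor under anaerobic conditions; rescue tested by supplementing with menaquinone (VK2, 50 μM).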

[3] = Inhibition of Mycobacterium tuberculosis MenA using [3H]farnesyl and DHNA as substrate after 2 hrs
In short: (§1)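 Membrane fraction from mid-log cultures in 7H9/OADC, washed in saline, sonicated in MOPS pH 8/sucrose/MgCl2/2-mercaptoethanol buffer, spun 15,000 g then 200,000 g; the fraction was the enzyme source. DHNA (500 μM stock), MgCl2, 0.1% CHAPS, Tris pH 8, farnesyl diphosphate (200 μM stock) and inhibitor, 2 h at 37 °C. Quenched with 0.1 M AcOH/MeOH, extracted with hexanes, DMMK measured.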

[4] = tested on: Escherichia coli; experiment: Growth inhibition of Escherichia coli Seattle ATCC 25922 at 5 to 10 ug/ml by microplate alamar blue assay; type: functional, organism-based
[5] = tested on: Mycobacterium tuberculosis; experiment: Inhibition of Mycobacterium tuberculosis MenA using [3H]farnesyl and DHNA as substrate at 100 uM after 2 hrs; in short: as §1
[6] = tested on: Mycobacterium tuberculosis; experiment: Antibacterial activity against Mycobacterium tuberculosis H37Rv ATCC 27294 by microplate alamar blue assay; type: functional
In short: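 Colorimetric microplate assay run under aerobic conditions; growth scored by the colour change of resazurin. Compounds showing at least 90% inhibition in a preliminary screen were retested at lower concentrations to give the MIC.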

[7] = tested on: Staphylococcus aureus; experiment: Inhibition of Staphylococcus aureus MenA using [3H]farnesyl and DHNA as substrate at 100 uM after 2 hrs; in short: as §1
[8] = tested on: Mycobacterium tuberculosis; experiment: Bactericidal activity against Mycobacterium tuberculosis; type: functional
[9] = tested on: Staphylococcus aureus; experiment: Bactericidal activity against Staphylococcus aureus; type: functional
[10] = tested on: Staphylococcus aureus; experiment: Antibacterial activity against Staphylococcus aureus Seattle 1945 ATCC 25923 by agar plate diffusion method; type: functional
[11] = tested on: Escherichia coli; experiment: Antibacterial activity against Escherichia coli Seattle ATCC 25922 at 12.5 ug/ml by oxygen consumption assay; type: functional, organism-based
[12] = tested on: HepG2; experiment: Cytotoxicity against human HepG2 cells after 72 hrs by MTT assay; type: cell-based; conditions: HepG2, 72 h
In short: (§2)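 Cell viability after 72 h exposure, tested at 10 times the H37Rv MIC; read-out was cellular conversion of MTT into formazan.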

[13] = tested on: Vero; experiment: Cytotoxicity against african green monkey Vero cells after 72 hrs by MTT assay; type: cell-based; conditions: Chlorocebus sabaeus; in short: as §2
[14] = tested on: Mycobacterium tuberculosis; experiment: Ratio of MIC for rifampicin to compound MIC for non-replicating Mycobacterium tuberculosis H37Rv ATCC 27294 by low oxygen recovery assay; type: functional
[15] = tested on: Mycolicibacterium smegmatis; experiment: Antibacterial activity against Mycobacterium smegmatis by microplate alamar blue assay; type: functional
[16] = tested on: Mycobacterium intracellulare; experiment: Antibacterial activity against Mycobacterium intracellulare ATCC 15984 by microplate alamar blue assay; type: functional
[17] = Selectivity ratio of IC50 for african green monkey Vero cells to IC50 for Mycobacterium tuberculosis […]; type: ADME, cell-based; conditions: read-out: Ratio IC50
[18] = Selectivity ratio of IC50 for human HepG2 cells to IC50 for Mycobacterium tuberculosis […]; type: ADME, cell-based; conditions: read-out: Ratio IC50

| SMILES | MIC [1] [µg/mL] | growth inhibition (GI) [2] | pIC50 [3] | growth inhibition (GI) [4] | inhibition [5] | MIC [6] [µg/mL] | inhibition [7] | MIC [8] [µg/mL] | MIC [9] [µg/mL] | MIC [10] [µg/mL] | Activity [11] | IC50 [12] [µg/mL] | IC50 [13] [µg/mL] | Ratio [14] | MIC [15] [µg/mL] | MIC [16] [µg/mL] | selectivity ratio [17] | selectivity ratio [18] |
| --- | --- | --- | --- | --- | --- | --- | --- | --- | --- | --- | --- | --- | --- | --- | --- | --- | --- | --- |
| COc1ccc(CCNC(CO)c2cccc(COc3cccc(C(=O)c4ccc(Cl)cc4)c3)c2)cc1 (racemic) | 3 (≈ 5.81 µM) | inactive | 4.82 | Active | Active | 12.5 (≈ 24.2 µM) | inactive | 8 (≈ 15.5 µM) | > 50 | > 60 |  |  |  |  |  |  |  |  |
| CCCCCC[C@@H](CN1CCC(COc2ccc(C(=O)c3ccc(Cl)cc3)c(Cl)c2)CC1)OC(N)=O | 1.45 (≈ 2.71 µM) | inactive | 5.82 | Active | Active | 1.5 (≈ 2.8 µM) | inactive |  |  | > 60 | Active |  |  |  |  |  |  |  |
| CCCCCC[C@H](CN1CCC(COc2cccc(C(=O)c3ccc(Cl)cc3)c2)CC1)OC(N)=O | 0.85 (≈ 1.7 µM) | inactive | 5.82 | Active | Active | 2.31 (≈ 4.61 µM) | inactive |  |  | > 60 | Active | 7.5 (≈ 15 µM) | 7.5 (≈ 15 µM) | 1.7 | 6.5 (≈ 13 µM) | 6.5 (≈ 13 µM) |  |  |
| CCCCCC[C@H](CN1CCC(COc2cccc(/C(=N\OC)c3ccc(Cl)cc3)c2)CC1)OC(N)=O | 0.85 (≈ 1.6 µM) | inactive | 5.92 | Active | Active | 2.31 (≈ 4.36 µM) | inactive |  |  | > 60 |  | 25 (≈ 47.2 µM) | 25 (≈ 47.2 µM) |  | 6.5 (≈ 12.3 µM) | 6.5 (≈ 12.3 µM) | > 10 | > 10 |
| CCCCCCCC(O)c1cccc(CN2CCC(COc3cccc(C(=O)c4ccc(Cl)cc4)c3)CC2)c1 (racemic) | 1.88 (≈ 3.43 µM) | inactive | 4.82 | Active | Active | 12.5 (≈ 22.8 µM) | inactive | 8 (≈ 14.6 µM) | > 50 | > 60 |  |  |  |  |  |  |  |  |
| CCCCC(O)CN1CCC(COc2cccc(C(=O)c3ccc(Cl)cc3)c2)CC1 (racemic) | 5.2 (≈ 12.1 µM) | inactive | 4.82 | Active | Active | 12.5 (≈ 29.1 µM) | inactive | 8 (≈ 18.6 µM) | > 50 | > 60 |  |  |  |  |  |  |  |  |
| CCCCCCCC(O)c1cccc(CN2CCC(COc3ccc(C(=O)c4ccc(Cl)cc4)c(Cl)c3)CC2)c1 (racemic) | 1.88 (≈ 3.23 µM) | inactive | 4.70 | Active | Active | 12.5 (≈ 21.5 µM) | inactive | 8 (≈ 13.7 µM) | > 50 | > 60 |  |  |  |  |  |  |  |  |
| CCCCC(O)CN1CCC(COc2ccc(C(=O)c3ccc(Cl)cc3)c(Cl)c2)CC1 (racemic) | 2.82 (≈ 6.07 µM) | inactive | 4.82 | Active | Active | 6.25 (≈ 13.5 µM) | inactive | 0.5 (≈ 1.08 µM) | > 50 | > 60 |  |  |  |  |  |  |  |  |
